# APJ antag: antagonists of human APJ apelin receptor. P35414. CHO-K1 APJ beta-arrestin complementation, luminescence. inhibition, % at 20 µM. hit rate 0.32% among 330,000. AID 2521;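 active = inhibition above about 40% at 20 µM, limit read from the data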;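 also: cells challenged with 10 nM apelin-13 agonist together with compound; plate controls were apelin-13 plus DMSO wells for no effect and DMSO wells lacking apelin-13 for full effect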
# APJ agonist: APJ receptor agonism | hit rate 0.11% among 330,000 | AID 2520 | CHO-K1 APJ PathHunter beta-arrestin, luminescence; 0% DMSO wells, 100% apelin | activation, % at 20 µM;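 active = activation more than six SD over the plate average, tested at 20 µM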;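 also: 0% = DMSO alone and 100% = apelin-13 at 10 nM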
#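 Incubation: overnight seeding, 90 min compound at 25 °C, 1 h detection; test system: PathHunter CHO-K1 APJ (AGTRL-1) beta-arrestin reporter cells; amount: 1000 cells/well; doses: one dose, 20 µM compound, 1% DMSO; measured by: beta-gal luminescence; measure: agonist-driven arrestin binding to APJ; benchmarks: negative DMSO alone, positive Apelin-13 at 10 nM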
# CCR6 antag: blocks CCL20-driven beta-arrestin recruitment at human CCR6; AID 493098; CHO-K1 CCR6 PathHunter beta-arrestin, luminescence, CCL20-stimulated; hit rate 0.49% among 340,000; P51684; inhibition, % at 20 µM;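 active = compounds whose inhibition of the agonist-driven luminescence signal at 20 µM reaches about 50%, limit read from the data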;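 also: cells stimulated with CCL20 at 14 nM final; plate controls were DMSO with CCL20 for no effect and DMSO without agonist for full effect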
# B2AR ag: agonists of human beta-2 adrenergic receptor inducing internalization; P07550; Am2.2-beta2AR cells, FAP receptor internalization, flow cytometry; response, % (concentration not given with the values); hit rate 0.43% among 340,000; AID 504454;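 active = response above a set limit, near 3 SD of response in nonfluorescent compounds, cut at about 42% in these data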
# Target sequence (P07550 whole entry, looked up): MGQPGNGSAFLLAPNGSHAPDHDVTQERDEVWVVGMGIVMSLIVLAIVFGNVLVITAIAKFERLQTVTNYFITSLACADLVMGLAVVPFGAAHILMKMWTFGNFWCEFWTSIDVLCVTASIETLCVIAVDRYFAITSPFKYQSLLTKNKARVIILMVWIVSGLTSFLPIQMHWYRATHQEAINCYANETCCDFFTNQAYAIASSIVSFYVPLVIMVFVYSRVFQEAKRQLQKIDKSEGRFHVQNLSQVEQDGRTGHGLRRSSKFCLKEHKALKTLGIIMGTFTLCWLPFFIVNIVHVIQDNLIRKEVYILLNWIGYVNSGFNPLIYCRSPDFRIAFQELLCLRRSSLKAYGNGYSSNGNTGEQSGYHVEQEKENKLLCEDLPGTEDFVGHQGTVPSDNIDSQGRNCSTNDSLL
# PfGluPho inh: PfG6PD (Plasmodium falciparum) enzyme inhibition; inhibition, % at 20 µM; hit rate 0.78% among 350,000; PfGluPho enzyme, NADPH resazurin-diaphorase fluorescence;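 active = inhibition reaching at least a set limit at 20 µM in the primary screen, cut at about 59% in these data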;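 also: 0% = DMSO wells with substrate and 100% = DMSO wells lacking glucose-6-phosphate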
# CXCR6 inh: inhibitors of human CXCR6 receptor; O00574; CHO-K1 PathHunter CXCR6 beta-arrestin, luminescence; inhibition, % at 20 µM; hit rate 0.36% among 360,000; AID 602244; in the data active = inhibition above about 34%, passing the limit was not always enough;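 also: antagonist mode with CXCL16 agonist at 10 nM final; 0% = 10 nM CXCL16 with DMSO and 100% = unstimulated wells without agonist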
# CXCR6 confirm: confirmation of human CXCR6 receptor antagonists. shares compounds with CXCR6 inh. CHO-K1 CXCR6 PathHunter beta-arrestin, luminescence. inhibition, % at 20 µM. hit rate 65% among 700;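 active = mean inhibition over four retests above 40%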;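 also: receptor stimulated with 10 nM CXCL16 agonist; beta-galactosidase fragment complementation upon beta-arrestin recruitment to receptor; plate controls were CXCL16 plus DMSO for no effect and DMSO without CXCL16 for full effect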
# Active calls of the source: *; / = no result shown. In the library only some 1.7% were active in any assay of this set; here they are far more common.
SMILES,APJ antag,APJ agonist,CCR6 antag,B2AR ag,PfGluPho inh,CXCR6 inh,CXCR6 confirm
CNc1cnn(-c2ccc(C)cc2)c(=O)c1Cl,-7.0,0.1,0.8,0.7,-4.5,56.1*,1.7
COc1ccccc1CCNC(=O)CCn1nc(C)c2c(C)n(-c3ccccc3)nc2c1=O,-8.3,-2.8,2.0,-3.4,10.6,0.3,/
COc1ccc(CC(=O)Nc2ccc(-c3nnc(-c4ccccc4)o3)cc2)cc1OC,-1.2,-2.2,0.5,0.7,-9.3,4.0,/
COC(=O)N1CCCCC1c1cc(C(=O)Nc2ccc(OC)cc2C)no1 (stereo unspecified),/,/,/,/,/,9.6,/
O=c1c2c([N+](=O)[O-])cc([N+](=O)[O-])cc2sn1Cc1ccccc1,9.2,2.1,96.7*,-0.7,123.6*,45.1*,15.9

# Screening data deposited in PubChem BioAssay by several laboratories.
